{"data": "Assay results gathered from unrelated publications", "observed": "metabolic stability", "species": "human", "matrix": "liver microsomes", "note": "Lines come from different studies, so protocols differ."}
{"conditions": "3 µM, pH 7.4", "microsomal CLint": "93 µL/min/mg", "Structure (SMILES)": "COc1ccc(-c2nc3ccccn3c2N(C)c2ccc(F)cc2)nc1"}
{"microsomal CLint": "< 1 µL/min/mg", "Structure (SMILES)": "CN1CCN(c2nc(-c3ccccn3)nc3ccccc23)CC1"}
{"conditions": "1 µM", "microsomal CLint": "17 µL/min/mg", "Structure (SMILES)": "COc1cc2[nH]c(C)c(-c3ccc(S(=O)(=O)N(C)C)cc3)c(=O)c2cc1Cl"}
{"microsomal CLint": "149 µL/min/mg", "Structure (SMILES)": "c1ccc(C2CCN(c3nc(-c4ccco4)nc4ccccc34)C2)nc1 (stereo not shown)"}
{"conditions": "1 µM", "microsomal CLint": "11 µL/min/mg", "Structure (SMILES)": "COc1cc2[nH]c(C)c(-c3ccc(C(C)=O)cc3)c(=O)c2cc1Cl"}
{"microsomal CLint": "111 µL/min/mg", "Structure (SMILES)": "NC(=O)c1cccc(-c2nc(N3CCC(c4ccccn4)C3)c3ccccc3n2)c1 (stereo not shown)"}
{"conditions": "3 µM, pH 7.4", "microsomal CLint": "44 µL/min/mg", "Structure (SMILES)": "Fc1ccc(Nc2c(-c3ccccn3)nc3ccccn23)nc1"}
{"conditions": "1 µM", "microsomal CLint": "9 µL/min/mg", "Structure (SMILES)": "COc1cc2[nH]c(C)c(-c3ccc(F)cc3F)c(=O)c2cc1Cl"}
{"conditions": "3 µM, pH 7.4", "microsomal CLint": "59 µL/min/mg", "Structure (SMILES)": "FC(F)(F)c1cccc(Nc2c(-c3ccccn3)nc3ccccn23)c1"}
{"microsomal CLint": "71.3 µL/min/mg", "Structure (SMILES)": "O=S(=O)(c1ccc(-c2ccc3nccc(Nc4ccccc4)c3c2)cc1)N1CCOCC1"}
{"conditions": "3 µM, pH 7.4", "microsomal CLint": "< 3 µL/min/mg", "Structure (SMILES)": "CN(C)C(=O)c1ccc(-c2c(-c3ccccn3)nc3n2CCC3)cc1"}
{"microsomal CLint": "< 1 µL/min/mg", "Structure (SMILES)": "CCn1cc2c(N3CCC(c4ccccn4)C3)nc(-c3ccccn3)nc2n1 (stereo not shown)"}
{"microsomal CLint": "106 µL/min/mg", "Structure (SMILES)": "O=[N+]([O-])c1ccc(Nc2ccnc3ccc(-c4ccc(S(=O)(=O)N5CCOCC5)cc4)cc23)cn1"}
